# bIAP inh – bovine intestinal alkaline phosphatase inhibitors, primary screen, selectivity assay for TNAP inhibitor project, biochemical, bovine IAP, CDP-star luminescence | 190,000 tested, under 10 active | AID 1019, 2008 | alkaline phosphatase, intestinal [Bos taurus] | inhibition, % at 20 µM | purified bovine IAP, 30 min;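 active = over 50% inhibition of intestinal alkaline phosphatase at 20 µM in the single-dose screen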
#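 System: purified bovine intestinal alkaline phosphatase (IAP) enzyme; Input: IAP diluted 1/65,000,000 in the well; Measured by: CDP-star luminescence signal; Compound dosing: 20 µM single dose; Incubation: 30 min reaction at room temperature.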
# hIAP activ – human IAP activators, primary screen, biochemical, luminescence, uHTS; 330,000 tested, 0.16% active; purified human IAP, CDP-Star luminescence, 30 min; active compounds read high; 1 = vehicle-only enzyme, 0 = enzyme-free background; activation factor at 10 µM; Intestinal-type alkaline phosphatase (Homo sapiens), P09923;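 active = activation factor of the enzyme at least 2-fold when tested at 20 µM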
# Target sequence (P09923 whole entry, looked up): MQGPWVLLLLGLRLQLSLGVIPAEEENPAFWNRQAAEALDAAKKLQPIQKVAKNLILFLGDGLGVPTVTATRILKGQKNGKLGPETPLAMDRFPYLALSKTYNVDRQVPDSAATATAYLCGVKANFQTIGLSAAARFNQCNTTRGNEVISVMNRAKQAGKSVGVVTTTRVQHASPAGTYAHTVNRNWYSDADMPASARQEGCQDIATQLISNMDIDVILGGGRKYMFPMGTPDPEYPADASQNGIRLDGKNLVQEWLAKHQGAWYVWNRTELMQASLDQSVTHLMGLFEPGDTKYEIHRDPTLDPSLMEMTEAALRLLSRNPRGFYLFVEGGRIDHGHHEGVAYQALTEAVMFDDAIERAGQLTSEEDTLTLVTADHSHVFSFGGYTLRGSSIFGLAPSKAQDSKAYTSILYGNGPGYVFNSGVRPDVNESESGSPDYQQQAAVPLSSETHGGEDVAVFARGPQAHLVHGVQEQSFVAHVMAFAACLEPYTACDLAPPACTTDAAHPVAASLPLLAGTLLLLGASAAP
# mIAP inh – inhibitors of mouse IAP, primary screen, biochemical, luminescence, uHTS; intestinal alkaline phosphatase [Mus musculus]; purified mouse IAP, CDP-Star luminescence, 30 min; inhibition, % at 10 µM; 330,000 tested, 0.2% active; AID 2806, 2010;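 active = inhibition of at least 40% at 10 µM in the primary screen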;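 note: plate controls were DMSO with enzyme for no effect and no enzyme wells for full effect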
# mIAP activ – activators of mouse IAP, primary screen, biochemical, luminescence, uHTS | AID 2805, 2010 | 330,000 tested, 0.24% active | muIAP, CDP-Star luminescence, 30 min; active compounds read high; 1 = vehicle-only enzyme signal, 0 = enzyme-free wells | intestinal alkaline phosphatase [Mus musculus] | activation factor at 10 µM;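 active = activation factor of at least 2 at 20 µM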
#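 also added = chemiluminescent substrate CDP-Star | test system = mouse IAP enzyme | signal = chemiluminescence readout | compound = DMSO-dissolved test compounds | incubation = 30 min at room temperature | benchmarks = DMSO wells, no-enzyme wells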
# hIAP inh – human IAP inhibitors, primary screen, biochemical, luminescence, uHTS | Intestinal-type alkaline phosphatase (Homo sapiens), P09923 | purified IAP, CDP-Star luminescence, 30 min | inhibition, % at 10 µM | 330,000 tested, 0.12% active;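 active = inhibition reaching a set limit with compound at 10 µM in the primary screen, cut at about 35% in these data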;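 note: plate controls were DMSO wells with enzyme for no effect and no-enzyme buffer wells for full effect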
# bIAP activator – bovine intestinal alkaline phosphatase activators, primary screen, biochemical, bovine IAP, CDP-star luminescence. purified bovine IAP, 30 min; active compounds read high; fold of DMSO-control signal, blank-subtracted. activation factor at 20 µM. 200,000 tested, 0.17% active. alkaline phosphatase, intestinal [Bos taurus];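 active = activation factor of 2 or more at 20 µM, a signal rise over negative controls twice the positive control's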
# * hit, by the source's call; i = inactive; x = not tested or not shown. An excerpt weighted towards active compounds, which were near 0.72% of everything screened.
SMILES,bIAP inh,hIAP activ,mIAP inh,mIAP activ,hIAP inh,bIAP activator
C=CCNC(=O)/C=C/c1c(F)cccc1Cl,-168.6,1.03,-5.3,1.05,-3.0,2.7*
C#CCOCCOCCOCCNc1nc(N2CCN(C(=O)[C@H]([C@@H](C)CC)n3cc([C@@H](N)Cc4ccc(O)cc4)nn3)CC2)nc(N2CCN(C(=O)[C@H](Cc3cc4ccccc4[nH]3)n3cc([C@@H](N)C(C)CC)nn3)CC2)n1 (some centres undefined),-59.0,0.799,-39.0,1.39,20.1,1.6
S=C(NCc1ccc(Cl)cc1Cl)Nc1ccccc1,-17.8,1.11,-135.0,2.35*,-10.8,1.2
COc1ccc(NC(=O)Nc2ccc3c(c2)C(=O)N([C@H](C)CO)C[C@H](C)[C@@H](CN(C)C(=O)NC2CCCCC2)O3)cc1,x,1.07,-139.2,2.39*,-6.9,x
COc1cccc(NC(=S)NC2CC3CCCC(C2)N3CC(C)C)c1 (centres undefined),-6.2,1.11,-179.1,2.79*,-10.6,1.1
CC(C)=N/N=C1/NC(=O)C(CC(=O)Nc2cc(Cl)ccc2C)S1 (centres undefined),6.9,0.977,-2.8,1.03,2.3,0.9
Clc1ccc(-n2nnc(-c3cccnc3Cl)n2)cc1Cl,9.7,0.953,49.2*,0.508,4.7,0.9
CC(=O)c1ccc(N2CCN(C(=O)[C@H](C)NC(=O)c3ccccc3Cl)CC2)cc1,x,1.18,6.3,0.937,-18.1,x
N#Cc1ccc(/C=N/NC(=S)Nc2ccc(S(=O)(=O)N3CCOCC3)cc2)cc1,x,1,16.7,0.833,-0.4,x
CN(C)C1=NCCN1CCc1cccc(F)c1,x,1.14,-5.6,1.06,-14.0,x
Cc1cccc(C2=NN(c3ccccc3)[C@H](CO)[C@H]2c2ccc(Cl)cc2)c1,x,x,-101.2,2.01*,x,x
COc1cc(NC(=O)CSCc2cnn(-c3ccccc3)c2-n2cccc2)cc(OC)c1,-305.1,1.18,-25.3,1.25,-17.6,4.1*
Cc1ccc(S(=O)(=O)N2CCOCC2)cc1NC(=O)COC(=O)CNC(=O)c1ccc(Cl)cc1Cl,x,1.01,6.9,0.931,-1.3,x
NC(=O)c1cc2ccccc2o/c1=N/NC(=O)c1ccccc1,x,0.917,2.5,0.975,8.3,x
C=CC[C@H](CC(=O)NCCO)C(=O)N[C@@H](COC(=O)[C@H](CC=C)CC(=O)OC(C)(C)C)Cc1c[nH]c2ccccc12,x,0.874,-12.1,1.12,12.6,x
O=C(Nc1cccc2ccccc12)c1cn(-c2ccccc2)nc1-c1cccs1,-11.6,1.02,-118.4,2.18*,-2.4,1.1
Cc1ccc(OCCCn2c(CO)nc3ccccc32)cc1,i,1.22,3.1,0.969,-22.2,6.7*
COc1ccc(C2CC(c3ccc(C(F)(F)F)cc3)=NN2c2ccc(S(N)(=O)=O)cc2)cc1 (centres undefined),x,x,-74.4,1.74,x,x
C=CCNC(=O)/C(C#N)=C/c1c(N2CCN(c3ccc(OC)cc3)CC2)nc2c(C)cccn2c1=O,x,0.99,10.4,0.896,1.0,x
C=C1CCN([C@@H](CC(C)C)C(=O)NCc2ccc(Cl)cc2)S(=O)(=O)c2ccccc21,x,0.883,45.6*,0.544,11.7,x
CN1C(=O)C(C)(C)N(C(=O)c2cccc([N+](=O)[O-])c2)c2ccccc21,x,1,-2.9,1.03,-0.3,x
CS(=O)(=O)N1CCC(C(=O)Nc2cccc(Br)c2)CC1,x,0.999,-1.0,1.01,0.1,x
Cc1cccc([C@@H]2[C@@H]3C(=O)N(Cc4ccccc4)C(=O)[C@@H]3[C@]3(C)C(=O)N(c4ccc(C(F)(F)F)cc4)C(=O)N23)c1,x,1,41.4*,0.586,-0.4,x
